# From ChEMBL document CHEMBL3867440, “Hernandezine, a Bisbenzylisoquinoline Alkaloid with Selective Inhibitory Activity against Multidrug-Resistance-Linked ATP-Binding Cassette Drug Transporter ABCB1” (J Nat Prod, 2016)
# How the values were obtained:
# [1] = biological target: T1, ATP-dependent translocase ABCB1 (Homo sapiens, UniProt P08183); test: Inhibition of ABCB1 in human NCI-ADR-RES cells assessed as potentiation of doxorubicin-induced cytotoxicity by measuring doxorubicin resistance ratio at 500 nM after 72 hrs by MTT assay relative to parental OVCAR8 cells (reference value: 46); assay type: cell-based; conditions: ovcar-8, 72 h, 0.5 µM
# T1 sequence (P08183 whole entry): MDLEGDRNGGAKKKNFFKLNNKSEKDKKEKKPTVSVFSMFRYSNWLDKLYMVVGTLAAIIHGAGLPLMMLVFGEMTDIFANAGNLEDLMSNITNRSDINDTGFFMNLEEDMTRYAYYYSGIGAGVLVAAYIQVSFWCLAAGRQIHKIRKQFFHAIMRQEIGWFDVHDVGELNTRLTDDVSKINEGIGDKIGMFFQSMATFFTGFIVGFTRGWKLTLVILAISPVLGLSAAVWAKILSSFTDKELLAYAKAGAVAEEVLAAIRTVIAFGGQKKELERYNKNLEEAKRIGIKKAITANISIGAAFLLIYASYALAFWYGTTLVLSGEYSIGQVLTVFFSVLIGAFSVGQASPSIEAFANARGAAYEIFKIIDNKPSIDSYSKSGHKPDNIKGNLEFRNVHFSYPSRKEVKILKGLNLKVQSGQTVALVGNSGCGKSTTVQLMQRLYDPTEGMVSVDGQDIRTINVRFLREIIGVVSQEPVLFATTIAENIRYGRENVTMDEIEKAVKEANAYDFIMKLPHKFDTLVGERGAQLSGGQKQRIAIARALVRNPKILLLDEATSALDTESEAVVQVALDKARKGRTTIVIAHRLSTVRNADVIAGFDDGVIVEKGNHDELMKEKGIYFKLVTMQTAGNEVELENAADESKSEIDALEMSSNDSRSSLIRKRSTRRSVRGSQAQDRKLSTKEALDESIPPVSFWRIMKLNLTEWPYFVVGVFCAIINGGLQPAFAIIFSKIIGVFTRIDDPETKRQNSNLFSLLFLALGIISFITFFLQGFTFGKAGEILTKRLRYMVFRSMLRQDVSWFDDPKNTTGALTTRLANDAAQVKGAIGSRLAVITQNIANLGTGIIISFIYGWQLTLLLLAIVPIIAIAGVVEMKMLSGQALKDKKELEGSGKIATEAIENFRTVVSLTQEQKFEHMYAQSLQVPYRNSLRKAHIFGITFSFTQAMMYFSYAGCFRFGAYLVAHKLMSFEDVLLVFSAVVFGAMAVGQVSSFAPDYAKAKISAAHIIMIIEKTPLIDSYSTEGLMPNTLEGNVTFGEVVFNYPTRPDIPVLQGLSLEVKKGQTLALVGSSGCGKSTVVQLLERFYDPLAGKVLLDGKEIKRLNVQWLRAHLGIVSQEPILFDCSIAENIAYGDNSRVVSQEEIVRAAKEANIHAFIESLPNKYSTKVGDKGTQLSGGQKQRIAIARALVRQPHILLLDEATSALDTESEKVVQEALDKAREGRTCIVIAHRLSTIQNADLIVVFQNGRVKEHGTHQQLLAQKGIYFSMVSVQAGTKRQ
# How it was run: (§1)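 Cells were kept in drug-free DMEM with 10% FCS for 7 days before assay, then plated at 5000 cells/well for 24 h. Drug at various concentrations was added with a nontoxic fixed level of modulator for 72 h, and the read-out was MTT. IC50 came from fitted curves (≥3 experiments). RR = IC50 of the resistant line / IC50 of the parental line.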
# KB 3-1 [2] = test: Potentiation of colchicine-induced apoptosis in human KB-3-1 cells assessed as viable cells at 1 uM after 48 hrs by Annexin V-FITC/propidium iodide staining based FACS analysis (reference value: 38.9%); assay type: functional; conditions: KB 3-1, 48 h, read-out: Activity
# [3] = biological target: T1, ATP-dependent translocase ABCB1; test: Inhibition of ABCB1 in human KBV1 cells assessed as reduction in Calcein-AM dye efflux 1 uM by FACS analysis; assay type: cell-based; conditions: kbv1, 1 µM
# How it was run: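 Trypsinized cells were resuspended in IMDM with 5% FCS. Calcein-AM was added to 3 × 10^5 cells in 4 mL IMDM, with or without 1 μM test compound or 3 μM tariquidar. Intracellular calcein fluorescence was read immediately by flow cytometry, with the drug-sensitive parental line run in parallel.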
# KB 3-1 [4] = test: Potentiation of colchicine-induced apoptosis in human KB-3-1 cells assessed as necrotic cells at 1 uM after 48 hrs by Annexin V-FITC/propidium iodide staining based FACS analysis (reference value: 4.9%); assay type: functional
# [5] = biological target: T1, ATP-dependent translocase ABCB1; test: Inhibition of ABCB1 in human KBV1 cells assessed as potentiation of colchicine-induced cytotoxicity by measuring colchicine resistance ratio at 500 nM after 72 hrs by MTT assay relative to parental KB-3-1 cells (reference value: 55); assay type: cell-based; conditions: kbv1, 72 h, 0.5 µM; how it was run: as §1
# [6] = biological target: T1, ATP-dependent translocase ABCB1; test: Inhibition of ABCB1 in human KBV1 cells assessed as potentiation of doxorubicin-induced cytotoxicity by measuring doxorubicin resistance ratio at 200 nM after 72 hrs by MTT assay relative to parental KB-3-1 cells (reference value: 34); assay type: cell-based; conditions: kbv1, 72 h, 0.2 µM; how it was run: as §1
# [7] = biological target: T1, ATP-dependent translocase ABCB1; test: Inhibition of ABCB1 in human NCI-ADR-RES cells assessed as potentiation of colchicine-induced cytotoxicity by measuring colchicine resistance ratio at 200 nM after 72 hrs by MTT assay relative to parental OVCAR8 cells (reference value: 59); assay type: cell-based; conditions: ovcar-8, 72 h, 0.2 µM; how it was run: as §1
# [8] = biological target: T1, ATP-dependent translocase ABCB1; test: Inhibition of ABCB1 in human NCI-ADR-RES cells assessed as potentiation of colchicine-induced cytotoxicity by measuring colchicine resistance ratio at 50 nM after 72 hrs by MTT assay relative to parental OVCAR8 cells (reference value: 59); assay type: cell-based; conditions: ovcar-8, 72 h, 0.05 µM; how it was run: as §1
# KB-V1 [9] = test: Induction of apoptosis in human KBV1 cells assessed as viable cells at 1 uM after 48 hrs by Annexin V-FITC/propidium iodide staining based FACS analysis (reference value: 86.1%); assay type: functional; conditions: KB-V1, 48 h, read-out: Activity
# [10] = biological target: T1, ATP-dependent translocase ABCB1; test: Inhibition of ABCB1 in human KBV1 cells assessed as potentiation of doxorubicin-induced cytotoxicity by measuring doxorubicin resistance ratio at 500 nM after 72 hrs by MTT assay relative to parental KB-3-1 cells (reference value: 34); assay type: cell-based; conditions: kbv1, 72 h, 0.5 µM; how it was run: as §1
# [11] = biological target: T1, ATP-dependent translocase ABCB1; test: Inhibition of ABCB1 in human NCI-ADR-RES cells assessed as potentiation of doxorubicin-induced cytotoxicity by measuring doxorubicin resistance ratio at 50 nM after 72 hrs by MTT assay relative to parental OVCAR8 cells (reference value: 46); assay type: cell-based; conditions: ovcar-8, 72 h, 0.05 µM; how it was run: as §1
# [12] = biological target: T1, ATP-dependent translocase ABCB1; test: Inhibition of ABCB1 in human KBV1 cells assessed as potentiation of vincristine-induced cytotoxicity by measuring vincristine resistance ratio at 200 nM after 72 hrs by MTT assay relative to parental KB-3-1 cells (reference value: 356); assay type: cell-based; conditions: kbv1, 72 h, 0.2 µM; how it was run: as §1
# [13] = biological target: T1, ATP-dependent translocase ABCB1; test: Inhibition of ABCB1 in human NCI-ADR-RES cells assessed as potentiation of vincristine-induced cytotoxicity by measuring vincristine resistance ratio at 500 nM after 72 hrs by MTT assay relative to parental OVCAR8 cells (reference value: 435); assay type: cell-based; conditions: ovcar-8, 72 h, 0.5 µM; how it was run: as §1
# [14] = biological target: T1, ATP-dependent translocase ABCB1; test: Inhibition of ABCB1 in human NCI-ADR-RES cells assessed as potentiation of doxorubicin-induced cytotoxicity by measuring doxorubicin resistance ratio at 100 nM after 72 hrs by MTT assay relative to parental OVCAR8 cells (reference value: 46); assay type: cell-based; conditions: ovcar-8, 72 h, 0.1 µM; how it was run: as §1
# KB 3-1 [15] = test: Potentiation of colchicine-induced apoptosis in human KB-3-1 cells assessed as early apoptotic cells at 1 uM after 48 hrs by Annexin V-FITC/propidium iodide staining based FACS analysis (reference value: 30.5%); assay type: functional
# [16] = biological target: T1, ATP-dependent translocase ABCB1; test: Inhibition of human ABCB1-mediated efflux transfected in HEK293 cells assessed as accumulation of fluorescent dye by calcein-AM dye based FACS analysis; assay type: cell-based
# How it was run: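 The HEK293 cells, transfected with human ABCB1 (parental HEK293 as control), were trypsinized and resuspended in IMDM with 5% FCS. Calcein-AM was added to 3 × 10^5 cells in 4 mL, with or without test compound (single 1 μM or a concentration series) or 3 μM tariquidar. Fluorescence was read immediately by flow cytometry. Results are the mean ± SEM of at least three experiments.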
# [17] = biological target: T1, ATP-dependent translocase ABCB1; test: Inhibition of ABCB1 in human KBV1 cells assessed as potentiation of doxorubicin-induced cytotoxicity by measuring doxorubicin resistance ratio at 100 nM after 72 hrs by MTT assay relative to parental KB-3-1 cells (reference value: 34); assay type: cell-based; conditions: kbv1, 72 h, 0.1 µM; how it was run: as §1
# [18] = biological target: T1, ATP-dependent translocase ABCB1; test: Inhibition of ABCB1 in human NCI-ADR-RES cells assessed as potentiation of vincristine-induced cytotoxicity by measuring vincristine resistance ratio at 50 nM after 72 hrs by MTT assay relative to parental OVCAR8 cells (reference value: 435); assay type: cell-based; conditions: ovcar-8, 72 h, 0.05 µM; how it was run: as §1
# KB 3-1 [19] = test: Induction of apoptosis in human KB-3-1 cells assessed as early apoptotic cells at 1 uM after 48 hrs by Annexin V-FITC/propidium iodide staining based FACS analysis (reference value: 5.1%); assay type: functional
# KB-V1 [20] = test: Induction of apoptosis in human KBV1 cells assessed as late apoptotic cells at 1 uM after 48 hrs by Annexin V-FITC/propidium iodide staining based FACS analysis (reference value: 7.6%); assay type: functional
# [21] = biological target: T1, ATP-dependent translocase ABCB1; test: Inhibition of ABCB1 in human KBV1 cells assessed as potentiation of colchicine-induced cytotoxicity by measuring colchicine resistance ratio at 100 nM after 72 hrs by MTT assay relative to parental KB-3-1 cells (reference value: 55); assay type: cell-based; conditions: kbv1, 72 h, 0.1 µM; how it was run: as §1
# [22] = biological target: T1, ATP-dependent translocase ABCB1; test: Inhibition of ABCB1 in human KBV1 cells assessed as potentiation of vincristine-induced cytotoxicity by measuring vincristine resistance ratio at 50 nM after 72 hrs by MTT assay relative to parental KB-3-1 cells (reference value: 356); assay type: cell-based; conditions: kbv1, 72 h, 0.05 µM; how it was run: as §1
# [23] = biological target: T1, ATP-dependent translocase ABCB1; test: Inhibition of ABCB1 in human KBV1 cells assessed as potentiation of colchicine-induced cytotoxicity by measuring colchicine resistance ratio at 50 nM after 72 hrs by MTT assay relative to parental KB-3-1 cells (reference value: 55); assay type: cell-based; conditions: kbv1, 72 h, 0.05 µM; how it was run: as §1
smiles,measurement,setting,value
COc1ccc2cc1Oc1ccc(cc1)C[C@H]1c3cc(c(OC)cc3CCN1C)Oc1c(OC)c(OC)c(OC)c3c1[C@H](C2)N(C)CC3 [HERNANDEZINE],Ratio,[1],2
same,viability at 1 µM,KB 3-1 [2],37.4%
same,inhibition (INH),[3],Active
same,Activity,KB 3-1 [4],5.1%
same,Ratio,[5],3
same,Ratio,[6],2
same,Ratio,[7],10
same,Ratio,[8],46
same,viability at 1 µM,KB-V1 [9],87.6%
same,Ratio,[10],1
same,Ratio,[11],26
same,Ratio,[12],34
same,Ratio,[13],19
same,Ratio,[14],11
same,Activity,KB 3-1 [15],31.1%
same,IC50,[16],300 nM
same,inhibition (INH),"[16]; human, hek293",Dose-dependent effect
same,Ratio,[17],5
same,Ratio,[18],505
same,Activity,KB 3-1 [19],6.6%
same,Activity,KB-V1 [20],6.7%
same,Ratio,[21],21
same,Ratio,[22],325
same,Ratio,[23],31
